Data on eleven molecules can be found in ChEMBL document CHEMBL4017508, “Design, Synthesis, and Biological Evaluation of Novel Type I1/2 p38α MAP Kinase Inhibitors with Excellent Selectivity, High Potency, and Prolonged Target Residence Time by Interfering with the R-Spine” (J Med Chem, 2017).

One data set has as its system Liver. In words: Drug metabolism in rat liver microsomes assessed as metabolite formation after 180 mins in presence of NADPH by LC-MS analysis. In kind it is ADME, microsome. The note with it: 3 h. The method in brief: (§1)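 Incubation with rat liver microsomes for 180 min, run in triplicate; mean ± standard deviation reported. Parent decrease and percentage of formed metabolites were followed by LC-MS. Samples were dissolved in MeOH and separated on a C18 core-shell column at 20 °C. The gradient ran from 5 to 100% acetonitrile against water, both with 0.1% formic acid, at 500 μL/min. Detection used ESI+.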
For `O=C(NCC(O)CO)c1ccc2c(c1)C(=O)c1ccc(Nc3ccc(F)c(NC(=O)C4CC4)c3)cc1CC2` (configuration not stated), the Drug metabolism entry is “Metabolite_Notdetected”.

Test system in another data set: not listed separately
As to the kind of experiment: Metabolic stability in rat liver microsomes after 180 mins in presence of NADPH by LC-MS analysis. The class given is ADME, microsome. The note with it: read-out: Stability. The method in brief: as §1
As for `CNC(=O)c1ccc2c(c1)C(=O)c1ccc(Nc3cccc(C(=O)NC4CC4)c3F)cc1CC2`, the remaining at 3 h is 61.6%.

In the case of `O=C(NCCN1CCOCC1)c1ccc2c(c1)C(=O)c1ccc(Nc3cc(NC(=O)c4cccs4)c(F)cc3F)cc1CC2`, the remaining at 3 h worked out at 66.7%. As for `CNC(=O)c1ccc2c(c1)C(=O)c1ccc(Nc3ccc(F)c(NC(=O)C4CC4)c3)cc1CC2`, the remaining at 3 h worked out at 79.5%. For `O=C(NCC(O)CO)c1ccc2c(c1)C(=O)c1ccc(Nc3cc(NC(=O)c4cccs4)c(F)cc3F)cc1CC2` (configuration not stated), the remaining at 3 h came out at 76.6%. For `O=C(NCC(O)CO)c1ccc2c(c1)C(=O)c1ccc(Nc3ccc(F)c(NC(=O)C4CC4)c3)cc1CC2` (configuration not stated), the remaining at 3 h stood at 95.2%.

In the case of `CNC(=O)c1ccc2c(c1)C(=O)c1ccc(Nc3ccc(F)c(NC(=O)c4ccccc4)c3)cc1CC2`, the remaining at 3 h turned out to be 65.6%. In the case of `O=C(NCC(O)CO)c1ccc2c(c1)C(=O)c1ccc(Nc3cc(NC(=O)c4cccs4)c(F)cc3F)cc1OC2` (configuration not stated), the remaining at 3 h stood at 48.7%. For `O=C(NCCO)c1ccc2c(c1)C(=O)c1ccc(Nc3cc(NC(=O)c4cccs4)c(F)cc3F)cc1CC2`, the remaining at 3 h worked out at 66.9%. On the same count and under the same terms, to `O=C(NCCN1CCOCC1)c1ccc2c(c1)C(=O)c1ccc(Nc3ccc(F)c(NC(=O)c4ccccc4)c3)cc1OC2` belongs 14.8%; to `O=C(NCCN1CCOCC1)c1ccc2c(c1)C(=O)c1ccc(Nc3ccc(F)c(NC(=O)c4cccs4)c3)cc1CC2`, 57.1%; to `O=C(NCCN1CCOCC1)c1ccc2c(c1)C(=O)c1ccc(Nc3ccc(F)c(NC(=O)c4ccccc4)c3)cc1CC2` [FS-694], 40.6%.
